In ChEMBL document CHEMBL5331111, “Synthetic Biology Facilitates Semisynthetic Development of Type V Glycopeptide Antibiotics Targeting Vancomycin-Resistant Enterococcus” (J Med Chem, 2023):
In brackets after ≈: the same amount, converted by molar mass.

How the values were obtained:
Format in all cases: functional
Staphylococcus aureus = experiment: Antibacterial activity against Staphylococcus aureus ATCC 33591 assessed as reduction in bacterial growth by Mueller-Hinton broth based assay
Outline: (§1)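 Broth MIC by standard procedure in Mueller-Hinton broth, for both B. subtilis 168 and S. aureus ATCC 33591.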

[1] = system: Mycolicibacterium smegmatis; experiment: Antimycobacterial activity against Mycobacterium smegmatis MC2 155 assessed as inhibition of bacterial growth measured after 2 days by resazurin dye based analysis; details: MC2 155, 48 h, time 2 day
Outline: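 Strains grown in 7H9 broth with 0.2% glycerol, 10% OADC and 0.05% Tween-80. Inoculum was about 5 × 10^5 CFU/mL, checked by plating on 7H10/OADC agar to be 3–8 × 10^5. Read at 2 days for M. smegmatis and 7 days for M. tuberculosis H37Ra, M. bovis and M. avium. Resazurin 30 μg/mL was then added for one further day. Values are averages of at least two experiments.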

Enterococcus faecium = experiment: Antibacterial activity against vancomycin-resistant Enterococcus faecium ATCC 700221 assessed as inhibition of bacterial growth by Mueller-Hinton broth based assay
Enterococcus faecalis = experiment: Antibacterial activity against vancomycin-resistant Enterococcus faecalis ATCC 51299 assessed as inhibition of bacterial growth by Mueller-Hinton broth based assay
Bacillus subtilis = experiment: Antibacterial activity against Bacillus subtilis 168 assessed as reduction in bacterial growth by Mueller-Hinton broth based assay; outline: as §1

SMILES | MIC (Staphylococcus aureus) [µg/mL] | MIC [1] [µg/mL] | MIC (Enterococcus faecium) [µg/mL] | MIC (Enterococcus faecalis) [µg/mL] | MIC (Bacillus subtilis) [µg/mL]
CN1C(=O)[C@@H]2NC(=O)[C@@H]3NC(=O)[C@@H](c4ccc(O)cc4)NC(=O)[C@H](NC(=O)C(Nc4cc(Cl)cc(Cl)c4Cl)c4ccc(O)cc4)Cc4c[nH]c5cc(ccc45)-c4cc3cc(c4O)Oc3ccc(cc3)C[C@H]1C(=O)N[C@@H](C(=O)O)c1ccc(O)c(c1)Oc1ccc2cc1 (stereo not given in full) | 4 (≈ 3.08 µM) | > 128 | 16 (≈ 12.3 µM) | 8 (≈ 6.15 µM) | 4 (≈ 3.08 µM)
CN1C(=O)[C@@H]2NC(=O)[C@@H]3NC(=O)[C@@H](c4ccc(O)cc4)NC(=O)[C@H](NC(=O)C(NC(=O)OC(C)(C)C)c4ccc(O)cc4)Cc4c[nH]c5cc(ccc45)-c4cc3cc(c4O)Oc3ccc(cc3)C[C@H]1C(=O)N[C@@H](C(=O)O)c1ccc(O)c(c1)Oc1ccc2cc1 (stereo not given in full) | – | – | 16 (≈ 13.1 µM) | – | –
CN1C(=O)[C@@H]2NC(=O)[C@@H]3NC(=O)[C@@H](c4ccc(O)cc4)NC(=O)[C@H](NC(=O)C(Nc4cccc(-c5ccc(F)cc5)c4)c4ccc(O)cc4)Cc4c[nH]c5cc(ccc45)-c4cc3cc(c4O)Oc3ccc(cc3)C[C@H]1C(=O)N[C@@H](C(=O)O)c1ccc(O)c(c1)Oc1ccc2cc1 (stereo not given in full) | > 128 | > 128 | 16 (≈ 12.4 µM) | 16 (≈ 12.4 µM) | > 128
CN(C)CCCNC(=O)[C@@H]1NC(=O)[C@@H]2Cc3ccc(cc3)Oc3cc4cc(c3O)-c3ccc5c(c[nH]c5c3)C[C@@H](NC(=O)C(N)c3ccc(O)cc3)C(=O)N[C@H](c3ccc(O)cc3)C(=O)N[C@H]4C(=O)N[C@@H](C(=O)N2C)c2ccc(cc2)Oc2cc1ccc2O (stereo not given in full) | – | – | 2 (≈ 1.66 µM) | – | –
CCCCNC(C(=O)N[C@@H]1Cc2c[nH]c3cc(ccc23)-c2cc3cc(c2O)Oc2ccc(cc2)C[C@H]2C(=O)N[C@@H](C(=O)O)c4ccc(O)c(c4)Oc4ccc(cc4)[C@@H](NC(=O)[C@@H]3NC(=O)[C@@H](c3ccc(O)cc3)NC1=O)C(=O)N2C)c1ccc(O)cc1 (stereo not given in full) | 16 (≈ 13.6 µM) | – | – | – | –
CN1C(=O)[C@@H]2NC(=O)[C@@H]3NC(=O)[C@@H](c4ccc(O)cc4)NC(=O)[C@H](NC(=O)C(Nc4cc(C(F)(F)F)cc(C(F)(F)F)c4)c4ccc(O)cc4)Cc4c[nH]c5cc(ccc45)-c4cc3cc(c4O)Oc3ccc(cc3)C[C@H]1C(=O)N[C@@H](C(=O)O)c1ccc(O)c(c1)Oc1ccc2cc1 (stereo not given in full) | 8 (≈ 6 µM) | > 128 | 8 (≈ 6 µM) | 8 (≈ 6 µM) | 8 (≈ 6 µM)
CN1C(=O)[C@@H]2NC(=O)[C@@H]3NC(=O)[C@@H](c4ccc(O)cc4)NC(=O)[C@H](NC(=O)Cc4ccc(O)cc4)Cc4c[nH]c5cc(ccc45)-c4cc3cc(c4O)Oc3ccc(cc3)C[C@H]1C(=O)N[C@@H](C(=O)NCCC[N+]1(C)CCCC1)c1ccc(O)c(c1)Oc1ccc2cc1 | > 128 | 1 | 8 | – | –
CN1C(=O)[C@@H]2NC(=O)[C@@H]3NC(=O)[C@@H](c4ccc(O)cc4)NC(=O)[C@H](NC(=O)C(Nc4cc(O)cc(O)c4)c4ccc(O)cc4)Cc4c[nH]c5cc(ccc45)-c4cc3cc(c4O)Oc3ccc(cc3)C[C@H]1C(=O)N[C@@H](C(=O)O)c1ccc(O)c(c1)Oc1ccc2cc1 (stereo not given in full) | 4 (≈ 3.25 µM) | > 128 | 16 (≈ 13 µM) | 4 (≈ 3.25 µM) | 1 (≈ 0.814 µM)
CN[C@H](CC(C)C)C(=O)N[C@H]1C(=O)N[C@@H](CC(N)=O)C(=O)N[C@H]2C(=O)N[C@H]3C(=O)N[C@H](C(=O)N[C@H](C(=O)O)c4cc(O)cc(O)c4-c4cc3ccc4O)[C@H](O)c3ccc(c(Cl)c3)Oc3cc2cc(c3O[C@@H]2O[C@H](CO)[C@@H](O)[C@H](O)[C@H]2O[C@H]2C[C@](C)(N)[C@H](O)[C@H](C)O2)Oc2ccc(cc2Cl)[C@H]1O [VANCOMYCIN] | – | 4 (≈ 2.76 µM) | > 128 | 32 (≈ 22.1 µM) | 0.5 (≈ 0.345 µM)
CN1C(=O)[C@@H]2NC(=O)[C@@H]3NC(=O)[C@@H](c4ccc(O)cc4)NC(=O)[C@H](NC(=O)C(NCCO)c4ccc(O)cc4)Cc4c[nH]c5cc(ccc45)-c4cc3cc(c4O)Oc3ccc(cc3)C[C@H]1C(=O)N[C@@H](C(=O)OCCO)c1ccc(O)c(c1)Oc1ccc2cc1 (stereo not given in full) | 32 (≈ 26.5 µM) | 16 (≈ 13.2 µM) | – | – | –
CNCCNC(=O)[C@@H]1NC(=O)[C@@H]2Cc3ccc(cc3)Oc3cc4cc(c3O)-c3ccc5c(c[nH]c5c3)C[C@@H](NC(=O)C(N)c3ccc(O)cc3)C(=O)N[C@H](c3ccc(O)cc3)C(=O)N[C@H]4C(=O)N[C@@H](C(=O)N2C)c2ccc(cc2)Oc2cc1ccc2O (stereo not given in full) | – | 0.5 (≈ 0.425 µM) | 1 (≈ 0.849 µM) | 4 (≈ 3.4 µM) | –
CCCCCCCCCCCNC(C(=O)N[C@@H]1Cc2c[nH]c3cc(ccc23)-c2cc3cc(c2O)Oc2ccc(cc2)C[C@H]2C(=O)N[C@@H](C(=O)O)c4ccc(O)c(c4)Oc4ccc(cc4)[C@@H](NC(=O)[C@@H]3NC(=O)[C@@H](c3ccc(O)cc3)NC1=O)C(=O)N2C)c1ccc(O)cc1 (stereo not given in full) | 16 (≈ 12.5 µM) | – | – | 4 (≈ 3.14 µM) | –
CN1C(=O)[C@@H]2NC(=O)[C@@H]3NC(=O)[C@@H](c4ccc(O)cc4)NC(=O)[C@H](NC(=O)C(Nc4ccc(F)cc4)c4ccc(O)cc4)Cc4c[nH]c5cc(ccc45)-c4cc3cc(c4O)Oc3ccc(cc3)C[C@H]1C(=O)N[C@@H](C(=O)O)c1ccc(O)c(c1)Oc1ccc2cc1 (stereo not given in full) | 8 (≈ 6.58 µM) | > 128 | 8 (≈ 6.58 µM) | 8 (≈ 6.58 µM) | 2 (≈ 1.65 µM)
CN1C(=O)[C@@H]2NC(=O)[C@@H]3NC(=O)[C@@H](c4ccc(O)cc4)NC(=O)[C@H](NC(=O)C(Nc4ccsc4)c4ccc(O)cc4)Cc4c[nH]c5cc(ccc45)-c4cc3cc(c4O)Oc3ccc(cc3)C[C@H]1C(=O)N[C@@H](C(=O)O)c1ccc(O)c(c1)Oc1ccc2cc1 (stereo not given in full) | 4 (≈ 3.32 µM) | > 128 | 8 (≈ 6.65 µM) | 4 (≈ 3.32 µM) | 1 (≈ 0.831 µM)
CN1C(=O)[C@@H]2NC(=O)[C@@H]3NC(=O)[C@@H](c4ccc(O)cc4)NC(=O)[C@H](NC(=O)C(Nc4cccc(F)c4F)c4ccc(O)cc4)Cc4c[nH]c5cc(ccc45)-c4cc3cc(c4O)Oc3ccc(cc3)C[C@H]1C(=O)N[C@@H](C(=O)O)c1ccc(O)c(c1)Oc1ccc2cc1 (stereo not given in full) | 16 (≈ 13 µM) | > 128 | 16 (≈ 13 µM) | 16 (≈ 13 µM) | 8 (≈ 6.49 µM)
CN1C(=O)[C@@H]2NC(=O)[C@@H]3NC(=O)[C@@H](c4ccc(O)cc4)NC(=O)[C@H](NC(=O)C(Nc4ccc(Br)cc4)c4ccc(O)cc4)Cc4c[nH]c5cc(ccc45)-c4cc3cc(c4O)Oc3ccc(cc3)C[C@H]1C(=O)N[C@@H](C(=O)O)c1ccc(O)c(c1)Oc1ccc2cc1 (stereo not given in full) | 4 (≈ 3.13 µM) | > 128 | 8 (≈ 6.27 µM) | 8 (≈ 6.27 µM) | 2 (≈ 1.57 µM)
CCCCCCCCNC(C(=O)N[C@@H]1Cc2c[nH]c3cc(ccc23)-c2cc3cc(c2O)Oc2ccc(cc2)C[C@H]2C(=O)N[C@@H](C(=O)O)c4ccc(O)c(c4)Oc4ccc(cc4)[C@@H](NC(=O)[C@@H]3NC(=O)[C@@H](c3ccc(O)cc3)NC1=O)C(=O)N2C)c1ccc(O)cc1 (stereo not given in full) | – | – | – | 8 (≈ 6.49 µM) | –
CN1C(=O)[C@@H]2NC(=O)[C@@H]3NC(=O)[C@@H](c4ccc(O)cc4)NC(=O)[C@H](NC(=O)C(Nc4cc(F)cc(F)c4F)c4ccc(O)cc4)Cc4c[nH]c5cc(ccc45)-c4cc3cc(c4O)Oc3ccc(cc3)C[C@H]1C(=O)N[C@@H](C(=O)O)c1ccc(O)c(c1)Oc1ccc2cc1 (stereo not given in full) | 8 (≈ 6.39 µM) | > 128 | 4 (≈ 3.2 µM) | 8 (≈ 6.39 µM) | 4 (≈ 3.2 µM)
CN1C(=O)[C@@H]2NC(=O)[C@@H]3NC(=O)[C@@H](c4ccc(O)cc4)NC(=O)[C@H](NC(=O)C(Nc4cccc(O)c4O)c4ccc(O)cc4)Cc4c[nH]c5cc(ccc45)-c4cc3cc(c4O)Oc3ccc(cc3)C[C@H]1C(=O)N[C@@H](C(=O)O)c1ccc(O)c(c1)Oc1ccc2cc1 (stereo not given in full) | 16 (≈ 13 µM) | > 128 | 16 (≈ 13 µM) | 8 (≈ 6.51 µM) | 4 (≈ 3.25 µM)
CN1C(=O)[C@@H]2NC(=O)[C@@H]3NC(=O)[C@@H](c4ccc(O)cc4)NC(=O)[C@H](NC(=O)C(Nc4ccccn4)c4ccc(O)cc4)Cc4c[nH]c5cc(ccc45)-c4cc3cc(c4O)Oc3ccc(cc3)C[C@H]1C(=O)N[C@@H](C(=O)O)c1ccc(O)c(c1)Oc1ccc2cc1 (stereo not given in full) | – | – | 16 (≈ 13.4 µM) | 16 (≈ 13.4 µM) | 4 (≈ 3.34 µM)
CN1C(=O)[C@@H]2NC(=O)[C@@H]3NC(=O)[C@@H](c4ccc(O)cc4)NC(=O)[C@H](NC(=O)C(Nc4cccc(O)c4)c4ccc(O)cc4)Cc4c[nH]c5cc(ccc45)-c4cc3cc(c4O)Oc3ccc(cc3)C[C@H]1C(=O)N[C@@H](C(=O)O)c1ccc(O)c(c1)Oc1ccc2cc1 (stereo not given in full) | 4 (≈ 3.3 µM) | > 128 | 4 (≈ 3.3 µM) | 4 (≈ 3.3 µM) | 0.5 (≈ 0.412 µM)
CN1C(=O)[C@@H]2NC(=O)[C@@H]3NC(=O)[C@@H](c4ccc(O)cc4)NC(=O)[C@H](NC(=O)C(NCCCCCCB(O)O)c4ccc(O)cc4)Cc4c[nH]c5cc(ccc45)-c4cc3cc(c4O)Oc3ccc(cc3)C[C@H]1C(=O)N[C@@H](C(=O)OCCCCCCB(O)O)c1ccc(O)c(c1)Oc1ccc2cc1 (stereo not given in full) | – | – | – | 64 (≈ 46.5 µM) | –
CN1C(=O)[C@@H]2NC(=O)[C@@H]3NC(=O)[C@@H](c4ccc(O)cc4)NC(=O)[C@H](NC(=O)C(NCCS(=O)(=O)O)c4ccc(O)cc4)Cc4c[nH]c5cc(ccc45)-c4cc3cc(c4O)Oc3ccc(cc3)C[C@H]1C(=O)N[C@@H](C(=O)OCCS(=O)(=O)O)c1ccc(O)c(c1)Oc1ccc2cc1 (stereo not given in full) | > 128 | – | > 128 | > 128 | –
